Assay results published in ChEMBL document CHEMBL4011598, “Sulfonamides as Selective NaV1.7 Inhibitors: Optimizing Potency and Pharmacokinetics While Mitigating Metabolic Liabilities” (J Med Chem, 2017).
Converted amounts (≈) assume the structure as drawn. The source made the active and inactive calls. No cut-off for these calls is given here.

Tests used:
Mus musculus = assay: Antipruriceptive activity in C57Bl/6 mouse assessed as reduction in number of histamine-induced scratching bouts at 30 to 300 mg/kg, po administered 4 hrs prior to histamine challenge measured over 15 mins; assay type: functional, organism-based
[1] = Ratio of unbound plasma concentration in C57Bl/6 mouse at 300 mg/kg, po to IC50 for human Nav1.7 at -125 mV holding potential
[2] = Aqueous solubility of the compound in PBS after 48 hrs by shake flask method; assay type: physicochemical
Plasma [3] = assay: Total plasma concentration in C57Bl/6 mouse at 30 mg/kg, po; assay type: ADME, organism-based; details: in vivo
[4] = target: Sodium channel protein type 9 subunit alpha (Rattus norvegicus, UniProt O08562); assay: Inhibition of rat Nav1.7 expressed in HEK293T cells incubated for 3 to 5 mins at -125 mV holding potential by electrophysiology assay; assay type: cell-based
[5] = target: Sodium channel protein type 5 subunit alpha (Homo sapiens, UniProt Q14524); assay: Inhibition of human Nav1.5 expressed in HEK293 cells assessed as reduction in peak inward current by ionworks quattro electrophysiology assay; assay type: cell-based
[6] = AUC in dog at 2 mg/kg, po; assay type: ADME, organism-based, Canis lupus familiaris; details: in vivo
[7] = Half life in dog at 0.25 mg/kg, iv; assay type: ADME, organism-based, Canis lupus familiaris; details: in vivo
How it was run: (§1)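 Male dogs received a single 0.25 mg/kg iv dose in DMSO. Unbound clearance (CLu) is total clearance divided by fu, the unbound fraction in plasma.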

[8] = target: T1, Sodium channel protein type 9 subunit alpha (Homo sapiens, UniProt Q15858); assay: Inhibition of human Nav1.7 expressed in HEK293 cells incubated for 3 to 5 mins at -125 mV holding potential by electrophysiology assay; assay type: cell-based
[9] = Unbound fraction in rat plasma at 5 uM by LC-MS/MS method; assay type: ADME, cell-free
Canis familiaris = assay: Unbound clearance in dog at 0.25 mg/kg, iv; assay type: ADME, organism-based, Canis lupus familiaris; details: in vivo; how it was run: as §1
[10] = Volume of distribution at steady state in dog at 0.25 mg/kg, iv; assay type: ADME, organism-based, Canis lupus familiaris; details: in vivo, read-out: Vdss; how it was run: as §1
[11] = Unbound fraction in dog plasma at 5 uM by LC-MS/MS method; assay type: ADME, cell-free, Canis lupus familiaris
Plasma [12] = assay: Total plasma concentration in C57Bl/6 mouse at 300 mg/kg, po; assay type: ADME, organism-based; details: in vivo
Rattus norvegicus = assay: Unbound clearance in rat at 0.5 mg/kg, iv; assay type: ADME, organism-based; details: in vivo
How it was run: (§2)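 Male rats given a single 0.5 mg/kg iv dose in DMSO. Unbound clearance (CLu) is total clearance divided by fu, the unbound fraction in plasma.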

[13] = target: Sodium channel protein type 4 subunit alpha (Homo sapiens, UniProt P35499); assay: Inhibition of human Nav1.4 expressed in HEK293 cells assessed as reduction in peak inward current by ionworks quattro electrophysiology assay; assay type: cell-based
[14] = target: T1, Sodium channel protein type 9 subunit alpha; assay: Inhibition of human Nav1.7 at resting/closed state expressed in HEK293 cells at -140 mV holding potential by manual whole cell patch clamp electrophysiology assay; assay type: cell-based
Cytochrome P450 3A4 = Cytochrome P450 3A4 (Homo sapiens, UniProt P08684); assay: Induction of CYP3A4 in human hepatocytes at 10 uM relative to rifampicin
Plasma [15] = assay: Unbound plasma concentration in C57Bl/6 mouse at 30 mg/kg, po; assay type: ADME, organism-based; details: in vivo
[16] = AUC in rat at 10 mg/kg, po; assay type: ADME, organism-based; details: in vivo
[17] = target: T1, Sodium channel protein type 9 subunit alpha; assay: Inhibition of human Nav1.7 expressed in HEK293 cells assessed as reduction in peak inward current by ionworks quattro electrophysiology assay; assay type: cell-based
[18] = target: Sodium channel protein type 8 subunit alpha (Homo sapiens, UniProt Q9UQD0); assay: Inhibition of human Nav1.6 expressed in HEK293 cells assessed as reduction in peak inward current by ionworks quattro electrophysiology assay; assay type: cell-based
[19] = target: Sodium channel protein type 1 subunit alpha (Homo sapiens, UniProt P35498); assay: Inhibition of human Nav1.1 expressed in HEK293 cells assessed as reduction in peak inward current by ionworks quattro electrophysiology assay; assay type: cell-based
[20] = Total clearance in dog at 0.25 mg/kg, iv; assay type: ADME, organism-based, Canis lupus familiaris; details: in vivo; how it was run: as §1
[21] = target: Voltage-gated inwardly rectifying potassium channel KCNH2 (Homo sapiens, UniProt Q12809); assay: Inhibition of human hERG by patch clamp method
Cytochrome P450 2D6 = Cytochrome P450 2D6 (Homo sapiens, UniProt P10635); assay: Inhibition of CYP2D6 (unknown origin); assay type: ADME
PXR (NR1I2) = target: T2, PXR (NR1I2) (Homo sapiens, UniProt O75469); assay: Activation of human PXR at 10 uM in presence of rifampicin; assay type: ADME; details: read-out: Activity
T2 sequence (O75469 whole entry): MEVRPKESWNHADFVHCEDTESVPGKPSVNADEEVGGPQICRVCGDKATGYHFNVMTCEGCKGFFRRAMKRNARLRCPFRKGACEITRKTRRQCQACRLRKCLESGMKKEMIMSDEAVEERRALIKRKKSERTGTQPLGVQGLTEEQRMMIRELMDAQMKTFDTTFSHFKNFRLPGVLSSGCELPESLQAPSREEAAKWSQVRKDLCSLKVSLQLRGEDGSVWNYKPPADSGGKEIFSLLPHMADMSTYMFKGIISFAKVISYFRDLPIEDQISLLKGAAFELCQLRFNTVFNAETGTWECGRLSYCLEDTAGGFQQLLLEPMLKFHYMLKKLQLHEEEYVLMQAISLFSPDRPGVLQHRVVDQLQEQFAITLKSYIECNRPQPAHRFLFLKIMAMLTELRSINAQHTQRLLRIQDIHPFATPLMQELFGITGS

Plasma [22] = assay: Unbound plasma concentration in C57Bl/6 mouse at 300 mg/kg, po; assay type: ADME, organism-based; details: in vivo
Plasma [23] = assay: Total plasma concentration in C57Bl/6 mouse at 100 mg/kg, po; assay type: ADME, organism-based; details: in vivo
[24] = target: Sodium channel protein type 3 subunit alpha (Homo sapiens, UniProt Q9NY46); assay: Inhibition of human Nav1.3 expressed in CHO cells assessed as reduction in peak inward current by ionworks quattro electrophysiology assay; assay type: cell-based
[25] = Unbound fraction in mouse plasma at 5 uM by LC-MS/MS method; assay type: ADME, cell-free
Cytochrome P450 2C9 = Cytochrome P450 2C9 (Homo sapiens, UniProt P11712); assay: Inhibition of CYP2C9 (unknown origin); assay type: ADME
[26] = Half life in rat at 0.5 mg/kg, iv; assay type: ADME, organism-based; details: in vivo; how it was run: as §2
[27] = Tmax in rat at 10 mg/kg, po; assay type: ADME, organism-based; details: in vivo
[28] = Tmax in dog at 2 mg/kg, po; assay type: ADME, organism-based, Canis lupus familiaris; details: in vivo

T1 sequence (Q15858 whole entry): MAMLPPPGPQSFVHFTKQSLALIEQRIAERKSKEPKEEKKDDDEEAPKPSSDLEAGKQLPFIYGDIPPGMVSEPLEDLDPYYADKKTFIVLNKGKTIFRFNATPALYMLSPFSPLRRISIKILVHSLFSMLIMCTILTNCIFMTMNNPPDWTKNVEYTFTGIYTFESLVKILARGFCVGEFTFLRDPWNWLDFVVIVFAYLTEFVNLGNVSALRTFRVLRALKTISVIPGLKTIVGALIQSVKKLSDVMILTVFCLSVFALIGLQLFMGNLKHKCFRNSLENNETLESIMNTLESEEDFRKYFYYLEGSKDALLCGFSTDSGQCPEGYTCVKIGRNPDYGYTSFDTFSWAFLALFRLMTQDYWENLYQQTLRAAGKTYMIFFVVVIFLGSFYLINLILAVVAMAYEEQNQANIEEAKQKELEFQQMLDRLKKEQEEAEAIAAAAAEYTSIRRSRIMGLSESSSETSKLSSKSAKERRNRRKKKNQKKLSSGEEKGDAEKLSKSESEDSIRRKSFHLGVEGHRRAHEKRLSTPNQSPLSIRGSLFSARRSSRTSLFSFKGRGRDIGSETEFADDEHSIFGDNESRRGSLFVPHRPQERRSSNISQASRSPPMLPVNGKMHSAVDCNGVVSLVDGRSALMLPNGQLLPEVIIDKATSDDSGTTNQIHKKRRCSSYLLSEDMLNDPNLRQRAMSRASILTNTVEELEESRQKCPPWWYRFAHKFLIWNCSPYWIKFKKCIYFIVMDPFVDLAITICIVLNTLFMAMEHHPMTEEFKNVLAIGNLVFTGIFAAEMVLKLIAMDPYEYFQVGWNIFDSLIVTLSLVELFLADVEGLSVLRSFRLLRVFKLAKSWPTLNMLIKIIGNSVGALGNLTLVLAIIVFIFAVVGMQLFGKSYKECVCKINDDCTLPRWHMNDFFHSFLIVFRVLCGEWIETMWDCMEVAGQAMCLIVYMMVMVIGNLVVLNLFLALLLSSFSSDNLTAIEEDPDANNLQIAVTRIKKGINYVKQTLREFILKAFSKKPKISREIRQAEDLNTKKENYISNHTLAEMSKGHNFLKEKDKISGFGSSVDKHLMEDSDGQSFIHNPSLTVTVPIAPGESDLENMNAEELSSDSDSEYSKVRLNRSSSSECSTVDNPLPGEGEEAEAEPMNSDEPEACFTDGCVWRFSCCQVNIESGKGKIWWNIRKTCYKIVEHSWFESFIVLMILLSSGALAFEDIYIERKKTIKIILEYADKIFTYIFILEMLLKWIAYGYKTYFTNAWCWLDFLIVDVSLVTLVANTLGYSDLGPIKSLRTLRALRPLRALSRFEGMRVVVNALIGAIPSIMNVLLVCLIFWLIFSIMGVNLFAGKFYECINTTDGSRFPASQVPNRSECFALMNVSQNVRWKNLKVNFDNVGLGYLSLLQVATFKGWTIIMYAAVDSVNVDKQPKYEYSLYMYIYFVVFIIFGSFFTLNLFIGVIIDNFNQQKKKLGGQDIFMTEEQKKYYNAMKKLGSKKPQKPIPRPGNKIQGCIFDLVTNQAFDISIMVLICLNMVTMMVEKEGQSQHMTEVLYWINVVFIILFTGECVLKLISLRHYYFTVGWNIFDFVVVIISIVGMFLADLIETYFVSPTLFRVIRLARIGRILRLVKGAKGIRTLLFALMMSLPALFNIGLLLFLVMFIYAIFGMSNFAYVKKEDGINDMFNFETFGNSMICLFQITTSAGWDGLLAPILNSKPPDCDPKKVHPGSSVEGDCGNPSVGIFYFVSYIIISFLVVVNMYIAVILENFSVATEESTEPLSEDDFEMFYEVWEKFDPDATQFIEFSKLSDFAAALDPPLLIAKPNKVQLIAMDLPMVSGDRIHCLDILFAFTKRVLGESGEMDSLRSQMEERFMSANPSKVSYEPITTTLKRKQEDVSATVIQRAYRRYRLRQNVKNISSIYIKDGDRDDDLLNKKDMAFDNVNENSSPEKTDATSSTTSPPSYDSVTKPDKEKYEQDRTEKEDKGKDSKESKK
Chain of Sodium channel protein type 8 subunit alpha (Q9UQD0 whole entry): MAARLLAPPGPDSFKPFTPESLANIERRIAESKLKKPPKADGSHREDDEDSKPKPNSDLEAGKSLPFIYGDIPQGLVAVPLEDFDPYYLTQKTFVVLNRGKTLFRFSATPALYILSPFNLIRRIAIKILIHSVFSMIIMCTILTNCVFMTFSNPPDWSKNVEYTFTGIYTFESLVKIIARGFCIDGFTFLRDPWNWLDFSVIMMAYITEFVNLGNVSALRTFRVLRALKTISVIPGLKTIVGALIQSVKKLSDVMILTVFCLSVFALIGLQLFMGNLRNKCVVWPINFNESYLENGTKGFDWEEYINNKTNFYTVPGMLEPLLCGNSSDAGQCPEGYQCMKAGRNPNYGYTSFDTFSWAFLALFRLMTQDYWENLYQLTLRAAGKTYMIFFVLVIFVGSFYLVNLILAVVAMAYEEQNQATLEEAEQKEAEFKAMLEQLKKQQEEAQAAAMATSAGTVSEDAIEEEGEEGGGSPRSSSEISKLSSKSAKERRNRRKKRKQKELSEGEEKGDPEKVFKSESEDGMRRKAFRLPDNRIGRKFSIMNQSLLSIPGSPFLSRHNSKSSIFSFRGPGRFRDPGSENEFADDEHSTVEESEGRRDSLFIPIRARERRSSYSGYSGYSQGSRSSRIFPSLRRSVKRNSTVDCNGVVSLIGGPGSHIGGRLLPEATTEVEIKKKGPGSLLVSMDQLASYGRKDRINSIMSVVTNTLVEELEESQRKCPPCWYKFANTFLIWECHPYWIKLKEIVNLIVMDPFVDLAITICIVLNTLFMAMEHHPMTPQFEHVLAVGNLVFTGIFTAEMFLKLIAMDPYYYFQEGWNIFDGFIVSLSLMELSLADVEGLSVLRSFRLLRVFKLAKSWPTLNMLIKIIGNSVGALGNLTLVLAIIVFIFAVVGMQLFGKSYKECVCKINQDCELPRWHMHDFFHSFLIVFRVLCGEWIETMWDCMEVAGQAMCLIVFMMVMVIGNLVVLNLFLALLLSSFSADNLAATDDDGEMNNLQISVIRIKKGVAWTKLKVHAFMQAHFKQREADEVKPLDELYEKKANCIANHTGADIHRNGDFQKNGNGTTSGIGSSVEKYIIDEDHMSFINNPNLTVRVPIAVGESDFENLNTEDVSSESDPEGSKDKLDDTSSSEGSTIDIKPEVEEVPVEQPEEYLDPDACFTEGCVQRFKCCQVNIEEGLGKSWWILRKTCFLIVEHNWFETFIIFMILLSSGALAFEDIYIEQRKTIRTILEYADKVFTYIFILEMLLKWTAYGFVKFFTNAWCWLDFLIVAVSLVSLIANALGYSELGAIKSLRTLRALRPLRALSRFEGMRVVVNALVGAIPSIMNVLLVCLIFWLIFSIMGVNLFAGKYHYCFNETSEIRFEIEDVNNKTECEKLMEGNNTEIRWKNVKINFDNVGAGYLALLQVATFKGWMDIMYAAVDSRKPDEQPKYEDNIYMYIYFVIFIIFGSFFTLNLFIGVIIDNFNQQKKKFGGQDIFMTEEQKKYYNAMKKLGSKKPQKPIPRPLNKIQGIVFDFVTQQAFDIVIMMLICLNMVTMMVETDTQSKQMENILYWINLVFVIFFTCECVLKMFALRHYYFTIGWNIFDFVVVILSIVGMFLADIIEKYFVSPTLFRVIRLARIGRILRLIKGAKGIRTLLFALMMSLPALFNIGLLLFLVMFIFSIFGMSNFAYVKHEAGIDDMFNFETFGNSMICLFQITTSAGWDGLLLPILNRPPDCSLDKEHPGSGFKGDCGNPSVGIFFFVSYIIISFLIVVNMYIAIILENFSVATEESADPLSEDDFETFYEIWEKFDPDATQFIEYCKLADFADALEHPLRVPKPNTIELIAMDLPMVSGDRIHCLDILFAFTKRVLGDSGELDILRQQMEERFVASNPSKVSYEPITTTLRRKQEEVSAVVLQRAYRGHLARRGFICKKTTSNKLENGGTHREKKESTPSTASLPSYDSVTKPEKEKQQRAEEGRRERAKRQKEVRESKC
Chain of Cytochrome P450 2D6 (P10635 whole entry): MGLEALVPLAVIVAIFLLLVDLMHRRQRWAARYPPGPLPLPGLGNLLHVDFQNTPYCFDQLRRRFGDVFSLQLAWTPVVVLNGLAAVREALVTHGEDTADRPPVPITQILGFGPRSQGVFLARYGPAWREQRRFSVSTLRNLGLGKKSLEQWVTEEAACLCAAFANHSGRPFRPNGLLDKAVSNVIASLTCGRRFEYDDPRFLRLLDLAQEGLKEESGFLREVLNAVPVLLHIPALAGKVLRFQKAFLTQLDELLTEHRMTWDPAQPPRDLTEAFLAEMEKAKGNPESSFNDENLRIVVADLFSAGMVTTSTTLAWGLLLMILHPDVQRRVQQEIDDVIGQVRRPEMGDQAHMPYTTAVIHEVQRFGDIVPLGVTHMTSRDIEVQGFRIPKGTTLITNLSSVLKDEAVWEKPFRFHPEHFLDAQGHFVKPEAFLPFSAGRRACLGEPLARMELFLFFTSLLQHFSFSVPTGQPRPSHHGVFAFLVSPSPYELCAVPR
Chain of Cytochrome P450 3A4 (P08684 whole entry): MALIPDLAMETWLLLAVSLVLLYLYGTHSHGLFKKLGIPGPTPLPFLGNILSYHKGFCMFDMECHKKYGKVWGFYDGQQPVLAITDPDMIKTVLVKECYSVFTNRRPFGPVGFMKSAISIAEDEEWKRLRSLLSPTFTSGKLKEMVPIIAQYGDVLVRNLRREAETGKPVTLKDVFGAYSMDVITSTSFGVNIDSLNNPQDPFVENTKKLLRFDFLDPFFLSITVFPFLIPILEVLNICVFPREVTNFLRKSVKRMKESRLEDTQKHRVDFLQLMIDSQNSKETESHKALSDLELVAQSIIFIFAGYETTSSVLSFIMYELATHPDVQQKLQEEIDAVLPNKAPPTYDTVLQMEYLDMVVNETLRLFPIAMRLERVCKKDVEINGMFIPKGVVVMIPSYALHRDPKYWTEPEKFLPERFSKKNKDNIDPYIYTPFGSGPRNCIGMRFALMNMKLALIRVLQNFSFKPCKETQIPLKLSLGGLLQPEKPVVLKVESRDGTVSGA

COc1cc(-c2cccc(C(F)(F)F)c2)c(F)cc1-c1nccc2cc(S(=O)(=O)Nc3ccon3)ccc12
Activity (Mus musculus): Active
Ratio [1]: 45
solubility thermodynamic at 48 h [2]: 432 µM (≈ 235 µg/mL)
concentration (Plasma [3]): 21.2 µM
IC50 [4]: 4 µM
IC50 [5]: 12 µM
AUC [6]: 101 µM·h
half-life [7]: 20 h
IC50 [8]: 0.036 µM
fraction unbound at 5 µM [9]: 0.0087
CL free (Canis familiaris): 60 mL/min/kg
Vd [10]: 0.56 L/kg
fraction unbound at 5 µM [11]: 0.0066
concentration (Plasma [12]): 137 µM
CL free (Rattus norvegicus): 433 mL/min/kg
IC50 [13]: 12 µM
IC50 [14]: 4 µM
Activity (Cytochrome P450 3A4): 7%
Cp(f) (Plasma [15]): 0.246 µM
AUC [16]: 44.2 µM·h
IC50 [17]: 0.017 µM
IC50 [18]: 16 µM
IC50 [19]: 17 µM
clearance [20]: 0.383 mL/min/kg
IC50 [21]: > 10 µM
IC50 (Cytochrome P450 2D6): > 15 µM
activity at 10 µM (PXR (NR1I2)): 1%
Cp(f) (Plasma [22]): 1.59 µM
concentration (Plasma [23]): 106 µM
IC50 [24]: 6.9 µM
fraction unbound at 5 µM [25]: 0.0116
IC50 (Cytochrome P450 2C9): 0.43 µM
half-life [26]: 6.2 h
Tmax [27]: 6 h
Tmax [28]: 2 h
